According to ChEMBL document CHEMBL4513216, “Probing the Open Global Health Chemical Diversity Library for Multistage-Active Starting Points for Next-Generation Antimalarials” (ACS Infect Dis, 2020):

Assay: Toxicity liver stage against HepG2, at 10uM
Assay type: cell-based
Parameters: test concentration 10 uM, cell line HepG2-A16-CD81EGFP
Details: human, HepG2-A16-CD81EGFP cells; read-out: INHIBITION
Summary of the method: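 Uninfected HepG2-A16-CD81EGFP cells, 3 × 10^3 per well, 1536-well, plated on prespotted compound at 10 μM final, parasite-free screening media added to match infected plates; puromycin 10 μM positive, DMSO 0.5% negative; run in parallel with 48 h PbLuc assay at 37 °C, 5% CO2; viability by CellTiter-Glo luminescence, normalized to controls.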

Row | SMILES | cytotoxicity at 10 µM [%]
1 | CC(C)NC(=O)NC[C@H]1OC[C@@H](NCc2ccccc2F)[C@@H]1O | -1.31
2 | CC(C)(C)CN1CC(COc2ccccc2)Oc2ccncc2S1(=O)=O (configuration not stated) | -65.3
3 | COc1cccc(CN2CC(O)CN(C(=O)C(C)(C)C)CC2=O)c1OC (configuration not stated) | -57.6
4 | CC1=Nc2c(c(=O)[nH]n2C(C)C)C(c2ccc3nccnc3c2)S1 (configuration not stated) | 7.29
5 | CC(C)n1ncc2c1NC(=O)CC21C(=O)Nc2c(Br)cc(Cl)cc21 (configuration not stated) | 5.99
6 | O=C(CCNC(=O)c1cnccn1)Nc1ncc[nH]1 | -44.7
7 | O=c1ccc(-n2ccnc2)nn1CCNS(=O)(=O)c1ccc(Br)cc1 | -7.21
8 | Cc1ccc(N2CCC3(CCN(Cc4csc(C)n4)CC3)CC2)nn1 | 9.43
9 | Cc1cc(NC(=O)CCn2nc(C)c3ccccc32)n(C(C)C)n1 | 4.95
10 | CC(=O)Nc1ccc(CCC2(NC(=O)C3CC3)CCCCC2)cn1 | 13.4
11 | CCN1CCCC(O)(c2nc(C)c(CCOc3ccc(F)cc3)s2)CC1 (configuration not stated) | -22.4
12 | Cc1cccc(CN2CCOC(C)(C(=O)N3CCOCC3)C2)n1 (configuration not stated) | -9.19
13 | COCCN(C(=O)c1ccccn1)c1nc2c(s1)CCc1c-2cnn1C | -13.8
14 | Cc1cc(-c2ccccc2C(=O)O)nc(C2CCCCN2C)n1 (configuration not stated) | -0.168
15 | O=C(O)C1(Cc2cccc(-c3ccc(F)c(F)c3)c2)CCOCC1 | -2.5
16 | Fc1ccc(CN2CCCC(c3nnc(-c4cnccn4)o3)C2)cc1F (configuration not stated) | -8.03
17 | COc1ccc2c(c1)CC(NCc1cccc(NC(C)=O)c1)CC2 (configuration not stated) | -39.2
18 | COCCn1nc(C(=O)N2CCN(C)CC2C)ccc1=O (configuration not stated) | -0.451
19 | O=c1oc(-c2ccc(F)cc2)nn1CC1CCCCO1 (configuration not stated) | 2.35
20 | O=C(NCC1(O)CCC1)c1c(O)cc(F)cc1F | 6.22
21 | COc1ccc(C2CCN(S(=O)(=O)CCCC#N)CC2)cc1 | 7.13

Row | SMILES | cytotoxicity at 10 µM [%]
22 | CC(C)c1csc(C2CCCN(C(=O)c3ccc[nH]3)C2)n1 (configuration not stated) | -48.6
23 | Cc1cnn(C2CN(CCOc3ccccc3C#N)C2)c1 | -8.88
24 | O=C(C1CCCCN1Cc1nccn1CC(F)(F)F)N1CCCC1 (configuration not stated) | 14.2
25 | CCC(CC)C(=O)NCC1(NC(C)c2ccccc2)CCOCC1 (configuration not stated) | 14.7
26 | O=c1oc(-c2cccs2)nn1CC(O)c1ccc2c(c1)CCC2 (configuration not stated) | 5.33
27 | COCCN1CCCC1c1cccc2c1OCCO2 (configuration not stated) | -9.54
28 | Fc1ccc(OCC2CCCO2)c(NCc2cn3cccnc3n2)c1 (configuration not stated) | -6.31
29 | COCCN(Cc1cccnc1)S(=O)(=O)c1cc(C)ccc1F | 10.3
30 | COc1cccc2c1OCC(NC(=O)NCCc1ccccn1)C2 (configuration not stated) | 5.69
31 | CCN(CC)C(=O)CN(C)C(=O)c1ccc(-c2ccsc2)nc1C | 18.1
32 | CCCc1nnc(NC(=O)N2CCCC2c2ccncc2)s1 (configuration not stated) | 5.36
33 | COC(=O)C(C)N1CCCc2cc(OC)ccc2C1 (configuration not stated) | 11
34 | CC(C)Cc1nc(CN(C)CCOc2ccc(F)cc2)no1 | -4.68
35 | Cc1cc(CS(=O)(=O)C(C)C(=O)N(C)c2ccccc2)on1 (configuration not stated) | 2.74
36 | CN(CC1CCN(CCO)CC1)CC(O)c1ccc(F)cc1F (configuration not stated) | -59.3
37 | Cc1ccc2c(c1)OC(C)CN2C(=O)Cc1ccc(C)nc1 (configuration not stated) | -44.2
38 | CCOCc1ccccc1NC(=O)NC1CCN(C2CCCC2)C1 (configuration not stated) | 9.42
39 | CN1Cc2ccccc2CC2(CCN(C(=O)[C@H]3CCCO3)CC2)C1=O | -113
40 | CC(=O)N1CCC(c2nnc3ccc(C(=O)NCCN(C)C)cn23)C1 (configuration not stated) | -104
41 | O=C(COc1ccc(F)cc1)N1CCO[C@H]2[C@@H](OCC3CC3)CC[C@@H]21 | -101
42 | Cc1noc([C@H]2C[C@H]3CN(C(=O)C4CCOCC4)CC[C@@H]3O2)n1 | -72.6

Row | SMILES | cytotoxicity at 10 µM [%]
43 | CN(C)Cc1csc(-c2nccn2CCc2cccnc2)c1 | -51.2
44 | CCc1ncc(C(=O)N(C)CCc2nc3cc(OC)ccc3[nH]2)cn1 | -47.4
45 | COC(=O)NCC(=O)N1CCCn2nc(CN3CC[C@H](F)C3)cc2C1 | 13
46 | CNc1ccnc(N2CC[C@@](O)(C3CCOCC3)[C@H](C)C2)n1 | 8.64
47 | Cc1ccc(-n2cccn2)cc1S(=O)(=O)N1C[C@H](C2CC2)[C@@H](N)C1 | 0.479
48 | Cc1nn(CC(=O)NCc2cc3n(n2)CCCN(CC(C)C)C3)cc1Cl | 1.95
49 | CCc1nnc(CN(C)c2nccc(CCC(F)(F)F)n2)o1 | 7.4
50 | N[C@@H]1CCN(Cc2cccc(N3CCOCC3)c2)C[C@H]1O | 11.8
51 | CCCc1nnc2sc(CC3CN(Cc4ccccc4)CCO3)nn12 (configuration not stated) | 5.3
52 | CCC(CNc1ncnc2oc(C)nc12)Cc1ccccc1 (configuration not stated) | 1.23
53 | CC1CCCN1Cc1cccc(C(=O)Nc2ccc3c(c2)CCC3=O)c1 (configuration not stated) | -30.9
54 | CCNCCOc1ccc(-c2cc(N)nc3[nH]ccc23)cc1 | 24.3
55 | CCSCCn1cc(-c2ncc[nH]2)nn1 | -41.4
56 | OC1(CN2CCCCC2)CCN(c2ccc(C(F)(F)F)cn2)C1 (configuration not stated) | -11
57 | O=C(C1CCCO1)N1CCc2onc(-c3ccc(Cl)cc3)c2C1 (configuration not stated) | -65.8
58 | CC(C)Cc1cc(C(=O)NC(C)(C)CN2CCCCCC2)on1 | -4.75
59 | Cc1nn(C)cc1-c1ccnc(NCCN)n1 | -0.571
60 | CN(C)CCCN(C)c1nccc(N2CCN[C@H]3CS(=O)(=O)C[C@H]32)n1 | -0.0813
61 | CNC(=O)Cn1c(-c2ccco2)nn(-c2ccccc2OC)c1=O | 2.51
62 | CC(=O)NCC1CCN(c2cc(C(C)C)nc3ccnn23)CC1 | 6.64
63 | COc1cc(CN(C)C(C)c2ccccn2)cc2c1OCO2 (configuration not stated) | 8.97

Row | SMILES | cytotoxicity at 10 µM [%]
64 | O=C(Cc1ccsc1)N1CCCC(c2n[nH]c3nccnc23)C1 (configuration not stated) | 1.98
65 | Cc1cc2c(=O)n3c(nc2s1)CCN(Cc1ccncc1)CC3 | 10.9
66 | COc1c(CNC2CCc3cc(Cl)ccc32)c(C)nn1C (configuration not stated) | 5.64
67 | CCCc1nc(CNCC2CCCN2c2cccnn2)no1 (configuration not stated) | -9.52
68 | CS(=O)(=O)NC1CCN(C(=O)NCc2cccnc2)CC1 | 0.796
69 | COc1ccccc1N1CCC(CNCc2cccc(OC)c2OC)C1 (configuration not stated) | 0.445
70 | CCN(CCNC(=O)c1ccccc1OCCOC)C1CC1 | 11.7
71 | Cc1ncc(CNCCO)c2cc(C(=O)c3ccc(Br)cc3)oc12 | 15.2
72 | CN1C(=O)CCC12CCCN(Cc1nccs1)C2 (configuration not stated) | -68.8
73 | CCOc1ccc(CNCC(O)c2ccccc2)cc1Cl (configuration not stated) | -3.4
74 | CC1CCN(C(=O)[C@@H]2C[C@H]3OCC[C@H]3N(Cc3ccoc3)C2)CC1 | -72.5
75 | c1cnc(-c2noc(C3CN(Cc4ccc5c(c4)CCO5)C3)n2)cn1 | 1.35
76 | Cc1cccc(N2CCOCC3(C2)CN(c2ccccc2)C(=O)CO3)n1 (configuration not stated) | -4.53
77 | COCc1nn(C(C)C)c2c1CCN(Cc1ccc(C)o1)C2 | 2.32
78 | O=C(CSc1nnc(N2CCNCC2)s1)Nc1ccccc1 | 2.84
79 | CNC(=O)COC1COC2(CCN(Cc3ccncc3F)CC2)C1 (configuration not stated) | 7.37
80 | Cc1cccc(CN2CCC3(CCN(c4cccnc4)C3=O)C2)n1 (configuration not stated) | -1.63
81 | CN(Cc1cn2c(n1)CN(Cc1ccc(F)cc1)CC2)Cc1ccco1 | -77
82 | CCn1ncc2c1CN(CCc1cccc(Cl)c1)CC2COC (configuration not stated) | -98.4
